Assay [1] concerns the target T1, Neuropeptide Y receptor type 1 (Homo sapiens, UniProt P25929).
T1 sequence (P25929 whole entry): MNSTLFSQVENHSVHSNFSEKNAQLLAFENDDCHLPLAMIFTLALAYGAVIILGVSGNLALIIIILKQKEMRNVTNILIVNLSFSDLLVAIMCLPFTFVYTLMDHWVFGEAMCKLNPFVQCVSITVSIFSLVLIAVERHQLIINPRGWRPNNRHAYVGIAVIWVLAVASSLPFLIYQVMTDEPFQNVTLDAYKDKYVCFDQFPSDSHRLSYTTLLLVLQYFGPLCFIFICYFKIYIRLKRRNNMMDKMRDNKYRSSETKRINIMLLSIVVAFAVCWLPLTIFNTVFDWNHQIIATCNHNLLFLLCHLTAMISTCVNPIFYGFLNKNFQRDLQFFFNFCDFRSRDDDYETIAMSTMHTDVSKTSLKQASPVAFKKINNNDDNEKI
Description: In vitro binding affinity towards human neuropeptide Y receptor type 1, determined by measuring its ability to displace [125]peptide YY.

The test system of another assay is SK-N-MC. The assay can be described thus: In vitro functional activity determined by its ability to antagonize 1 nM NPYs inhibition of forskolin -stimulated cyclic AMP accumulation in SK-N-MC cells. Format: cell-based, Homo sapiens. A digest of the protocol:
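SK-N-MC cells were stimulated with forskolin. NPY (1 nM) and antagonist were added at the same time and incubated for only 15 min, to avoid receptor desensitization. Read-out was reversal of the NPY-induced inhibition of cAMP accumulation.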

Each structure is given as a SMILES string. Some results are limits rather than exact numbers.

For the molecule `Cc1ccc2c(c1)nc(COc1ccc(Cl)cc1)n2CCCC1CCCNC1.Cc1ccc2nc(COc3ccc(Cl)cc3)n(CCCC3CCCNC3)c2c1` (configuration not stated), the affinity in assay [1], expressed as Ki, was 1290 nM.

In the case of `Clc1ccc(OCc2nc3ccccc3n2CCCN2CCCCC2)cc1`, in assay [1], the Ki – broadly, the equilibrium dissociation constant of an inhibitor or competing ligand from its target – was found to be 7020 nM.

Regarding `Clc1ccc(OCc2nc3c(OCCCC4CCNCC4)cccc3n2CCCC2CCCNC2)cc1` (configuration not stated), the Ki was determined as 152 nM in assay [1] and 119 nM with SK-N-MC.

On to `Clc1ccc(OCc2nc3c(OCCC[C@H]4CCCNC4)cccc3n2CCC[C@@H]2CCCNC2)cc1`, for which the Ki amounted to 27 nM in assay [1] and 137 nM in the assay on SK-N-MC.

For `Clc1ccc(OCc2nc3c(OCCCC4CCCNC4)cccc3n2CCCC2CCCNC2)cc1` (configuration not stated), the Ki in assay [1] amounted to 30 nM; in the assay on SK-N-MC it was 77 nM.

As to `Cc1cccc2c1nc(COc1ccc(Cl)cc1)n2CCCC1CCCNC1` (configuration not stated), the Ki in assay [1] was 97 nM.

`Cc1cccc2nc(COc3ccc(Cl)cc3)n(CCCC3CCCNC3)c12` (configuration not stated) gave a Ki in assay [1] of 400 nM.

Regarding `Clc1ccc(OCc2nc3ccccc3n2CCCC2CCCCN2)cc1` (configuration not stated), the affinity in assay [1] corresponds to a Ki of 3230 nM.

As to `Clc1ccc(OCc2nc3c(OCCC[C@@H]4CCCNC4)cccc3n2CCC[C@@H]2CCCNC2)cc1`, the Ki in assay [1] came out at 6 nM; in the assay with SK-N-MC it was 87 nM.

`Clc1ccc(OCc2nc3ccccc3n2CCC2CCCCN2)cc1` (configuration not stated) gave a Ki in assay [1] of 7860 nM.

As for `Oc1cccc2c1nc(COc1ccc(Cl)cc1)n2CCCC1CCCNC1` (configuration not stated), in assay [1], affinity was put at a Ki of 5300 nM.

For `N=C(N)NCCCC(NC(=O)C(c1ccccc1)c1ccccc1)C(=O)NCc1ccc(O)cc1` (configuration not stated), the Ki with SK-N-MC came to 11 nM.

As to `Clc1ccc(OCc2nc3c(OCCCN4CCCCC4)cccc3n2CCCC2CCCNC2)cc1` (configuration not stated), the Ki in assay [1] turned out to be 1.7 nM; with SK-N-MC, 2.7 nM.

As to `Clc1ccc(OCc2nc3ccccc3n2CCCCC2CCCNC2)cc1` (configuration not stated), the Ki in assay [1] was determined as 1210 nM.

In assay [1], `Clc1ccc(OCc2nc3ccccc3n2CCC2CCNCC2)cc1` showed a Ki of 940 nM. The Ki values of the last two molecules are within 1.5-fold of each other.

For the molecule `Clc1ccc(OCc2nc3ccccc3n2CCCC2CCNCC2)cc1`, the Ki in assay [1] was 980 nM.

For the molecule `Clc1ccc(OCc2nc3c(OCCC[C@@H]4CCCNC4)cccc3n2CCC[C@H]2CCCNC2)cc1`, the Ki in assay [1] stood at 17 nM; in the assay with SK-N-MC, 65 nM.

For the molecule `Clc1ccc(OCc2nc3c(OCCC4CCNCC4)cccc3n2CCCC2CCCNC2)cc1` (configuration not stated), the Ki came to 7 nM in assay [1] and 15 nM in the assay with SK-N-MC.

With `Clc1ccc(OCc2nc3ccccc3n2CCCC2CCCNC2)cc1` (configuration not stated), the Ki in assay [1] came out at 700 nM. That is a sub-micromolar value.

Regarding `Clc1ccc(OCc2nc3c(OCCC[C@H]4CCCNC4)cccc3n2CCC[C@H]2CCCNC2)cc1`, the Ki in assay [1] was 41 nM; with SK-N-MC, 153 nM.

For the molecule `Clc1ccc(OCc2nc3c(OCCC4CCCCN4)cccc3n2CCCC2CCCNC2)cc1` (configuration not stated), in assay [1], the Ki came to 29 nM. This counts as double-digit nanomolar.

On to `Clc1ccc(OCc2nc3ccccc3n2CCC2CCCNC2)cc1` (configuration not stated), for which, in assay [1], the affinity, expressed as Ki, was 1280 nM.

Take `Clc1ccc(OCc2nc3ccccc3n2CCN2CCCCC2)cc1`: the inhibition constant Ki in assay [1] is above 100000 nM.

Consider `Clc1ccc(OCc2nc3c(OCCC4CCCNC4)cccc3n2CCCC2CCCNC2)cc1` (configuration not stated), for which the figures for the Ki (in assay [1]; in the assay on SK-N-MC) were 18 nM and 91 nM, respectively.

As to `Clc1ccc(OCc2nc3c(OCCCC4CCCCN4)cccc3n2CCCC2CCCNC2)cc1` (configuration not stated), the Ki in assay [1] was 16 nM; in the assay on SK-N-MC it was 53 nM.

As to `Clc1ccc(OCc2nc3c(OCCN4CCCCC4)cccc3n2CCCC2CCCNC2)cc1` (configuration not stated), the values for the Ki (in assay [1]; with SK-N-MC) were 43 nM and 240 nM, respectively.

Values taken from ChEMBL document CHEMBL1131030, “Synthesis and evaluation of a series of novel 2-[(4-chlorophenoxy)methyl]benzimidazoles as selective neuropeptide Y Y1 receptor antagonists” (J Med Chem, 1998).
